# Results taken from ChEMBL document CHEMBL1142915, “Synthesis, structure, and estrogenic activity of 4-amino-3-(2-methylbenzyl)coumarins on human breast carcinoma cells” (Bioorg Med Chem, 2007).
# The source made the active and inactive calls. No cut-off for these calls is given here. Residues, ends and D or L forms follow the SMILES beside them. *: point of attachment. Cbz = O=C(OCc1ccccc1)*
# Columns and labels:
# [1] = tested on: MDA-MB-231; assay: Effect on proliferation of estrogen receptor deficient MDA-MB-231 cells at 1 uM after 3 days; format: functional, cell-based; conditions: Homo sapiens
# In short: (§1)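 Cells were held at least 2 days in phenol red-free DMEM with 10% charcoal-stripped FBS at 37 °C and 5% CO2, then plated at 10^4 cells/cm2. On day 1 the medium was replaced with medium containing compound at 10^-6 M. On day 4 cells were trypsinized and counted electronically. Values are % of untreated control, mean of four determinations ±SD, by ANOVA with Dunnett's test.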
# [2] = target: T1, Estrogen receptor (Homo sapiens, UniProt P03372); assay: Activity at ER assessed as enhancement of estrogen response element-driven gene transactivation in MVLN cells after 24 hrs by luciferase reporter gene assay relative to control
# T1 sequence (P03372 whole entry): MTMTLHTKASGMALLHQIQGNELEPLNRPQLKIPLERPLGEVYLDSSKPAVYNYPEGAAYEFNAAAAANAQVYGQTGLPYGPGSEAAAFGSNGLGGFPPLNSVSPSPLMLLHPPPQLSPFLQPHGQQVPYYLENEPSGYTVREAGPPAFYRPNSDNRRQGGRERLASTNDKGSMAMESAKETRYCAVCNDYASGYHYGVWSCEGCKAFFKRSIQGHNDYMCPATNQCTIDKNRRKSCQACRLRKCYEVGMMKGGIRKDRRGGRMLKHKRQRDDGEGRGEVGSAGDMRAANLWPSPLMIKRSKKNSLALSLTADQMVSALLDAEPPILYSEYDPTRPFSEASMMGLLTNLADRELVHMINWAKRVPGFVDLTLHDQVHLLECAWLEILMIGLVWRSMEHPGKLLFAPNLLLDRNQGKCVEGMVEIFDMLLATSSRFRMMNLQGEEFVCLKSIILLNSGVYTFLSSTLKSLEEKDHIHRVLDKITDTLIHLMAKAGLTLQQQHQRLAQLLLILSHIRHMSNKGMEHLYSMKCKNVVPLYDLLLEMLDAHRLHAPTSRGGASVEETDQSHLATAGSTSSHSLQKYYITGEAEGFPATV
# [3] = tested on: MCF7; assay: Down regulation of estrogen receptor expression in MCF7 cells at 1 nM after 24 hrs; format: functional, cell-based; conditions: Homo sapiens
# In short: (§2)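 MCF-7 cells were kept at least 2 days in phenol red-free DMEM with 10% charcoal-stripped FBS, seeded on glass coverslips at 10^4 cells/cm2, and treated 2 days later for 24 h. After fixation they were immunostained for ERα with HC-20 rabbit antiserum (1:40, 60 min, Triton-permeabilized) and Texas Red amplification. Median nuclear gray level was measured over about 80–120 nuclei per culture and expressed relative to untreated control. Statistics: Kruskal–Wallis with Dunn's test.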
# [4] = tested on: MCF7; assay: Abrogation of estrogen receptor down regulation in MCF7 cells at 10 uM after 7 hrs; conditions: Homo sapiens
# [5] = tested on: MCF7; assay: Inhibition of increase in proliferation of estrogen receptor expressing MCF7 cells at 10 uM after 3 days; format: functional, cell-based; conditions: Homo sapiens
# [6] = target: T2, Estrogen receptor (Homo sapiens) (UniProt P03372); assay: Displacement of [3H]17beta-estradiol from estrogen receptor relative to estradiol
# T2 sequence (whole entry): T1 sequence (P03372 whole entry)
# In short: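 Purified recombinant human ERα, diluted in 1 mg/mL BSA, adsorbed onto hydroxyapatite, washed, then incubated overnight at 0–4 °C with 1 nM [3H]E2 plus increasing amounts of cold E2 or test compound. HAP-bound radioactivity was extracted with ethanol and counted by liquid scintillation. RBA = […] × 100.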
# [7] = tested on: MCF7; assay: Down regulation of estrogen receptor expression in MCF7 cells at 1 uM after 24 hrs; format: functional, cell-based; conditions: Homo sapiens; in short: as §2
# [8] = tested on: MCF7; assay: Increase in proliferation of estrogen receptor expressing MCF7 cells at 1 uM after 3 days; format: functional, cell-based; conditions: Homo sapiens; in short: as §1
smiles,measurement,setting,value
Cc1ccccc1Cc1c(NCCc2ccccc2)c2ccccc2oc1=O,Activity,[1],inactive
CCCCCNc1c(Cc2ccccc2C)c(=O)oc2cc(OC)ccc12,Activity,[1],inactive
CCCCCCCCCCCCNc1c(Cc2ccccc2C)c(=O)oc2ccccc12,Activity,[1],inactive
same,EC50,[2],100 nM
C[C@]12CC[C@@H]3c4ccc(O)cc4CC[C@H]3[C@@H]1CC[C@@H]2O,Activity,[3],Active
CC(C)C[C@@H](C=O)NC(=O)[C@H](CC(C)C)NC(=O)[C@H](CC(C)C)NC(=O)OCc1ccccc1 (Cbz-Leu-Leu-Leu-aldehyde),Activity,[4],Active
C[C@]12CC[C@@H]3c4ccc(O)cc4C[C@@H](CCCCCCCCC[S+]([O-])CCCC(F)(F)C(F)(F)F)[C@H]3[C@@H]1CC[C@@H]2O (some centres undefined),Activity,[5],Active
Cc1ccccc1Cc1c(NC2CCCC2)c2ccccc2oc1=O,RBA,[6],< 0.1%
same,Activity,[7],Active
same,Activity,[8],Active
same,Activity,[1],inactive
Cc1ccccc1Cc1c(NC2CCCCC2)c2ccccc2oc1=O,Activity,[7],Active
same,Activity,[8],Active
same,Activity,[1],inactive
